Data on one compound can be found in ChEMBL document CHEMBL4706503, “A novel pipeline of 2-(benzenesulfonamide)-N-(4-hydroxyphenyl) acetamide analgesics that lack hepatotoxicity and retain antipyresis” (Eur J Med Chem, 2020).

pIC50: −log10 of the molar value. Active and inactive are the calls of the source. The calls are words filed in the database; no cut-off is given here. A value given as a limit tells only on which side of the number the result lay.

Series [1] in a line: Hepatotoxicity in CD1 mouse assessed as loss of chicken wire hepatic tight junctions at 600 mg/kg, po measured after 12 hrs by ZO-1 staining based optical microscopy. In kind it is toxicity, organism-based. The following applies: in vivo. In short, it runs like this: (§1)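 At 12 h, mice under 5% isoflurane were exsanguinated with saline and perfusion-fixed with 10% NBF; livers fixed 24 h, moved to 80% EtOH, paraffin-embedded and sectioned. Stains: H&E (100x), nitrotyrosine, ZO-1 (200x; 3D stacks at 1000x), TUNEL (200x).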

Series [2] concerns Mus musculus. The series is described as follows: Antipyretic activity against Baker's yeast-induced hyperthermia model in CD1 mouse at 80 mg/kg, po at 2 hrs post-injection by thermometer based analysis. It counts as functional, organism-based. A digest of the protocol: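 Male CD1 mice fasted overnight (15 h); baseline rectal temperature taken, then ip pyrogen (15% baker's yeast, 0.1 mL/kg). Rectal temperature read 4 h later; only febrile animals used, grouped by equal mean temperature. Drug or 0.9% NaCl given po at 80 mg/kg; rectal temperature recorded 2 h later; fall compared with 4 h fever value. Mean ± SEM, n = 10; one-way ANOVA with Sidak post-hoc.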

Series [3] can be described thus: Hepatotoxicity in CD1 mouse assessed as centrilobular hepatic hemorrhagic necrosis at 600 mg/kg, po measured after 12 hrs by hematoxylin and eosin staining based optical microscopy. It counts as toxicity, organism-based. The conditions noted are these: in vivo. In short, it runs like this: as §1
Series [4] in a line: Drug metabolism in CD1 mouse serum assessed as NAPQI formation at 600 mg/kg, po measured after 12 hrs by LC-MS/MS analysis. In kind it is ADME, organism-based. The following applies: in vivo. A digest of the protocol: (§2)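 Male CD1 mice dosed at 600 mg/kg (ip or po). Serum extracted twice with 3 vol ethyl acetate on ice (30 min, 3000 g spin), dried under N2, redissolved in 1:1 MeOH:H2O. LC-MS/MS in positive electrospray MRM mode monitoring m/z 150.3→108.1, identity checked against spiked NAPQI standard retention time (5.1 min).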

Series [5] has as its system Mus musculus. The series is described as follows: Analgesic activity in po dosed CD1 mouse assessed as inhibition of acetic acid-induced abdominal writhing treated with acetic acid 25 mins post drug administration and measured after 5 mins for 10 mins. It counts as functional. The conditions noted are these: 40 min. A digest of the protocol:
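Male CD1 mice fasted 15 h; drug suspended in 0.9% NaCl with ≤10% DMSO given po at 5, 10, 20, 40, 80 mg/kg. 0.4% acetic acid 10 mL/kg ip 25 min later; writhes counted 10 min starting 5 min after acid. Compared to vehicle; mean ± SEM, n > 15 per group; ED50 from dose-response curves.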

A further series addresses Cytochrome P450 2D6 (Homo sapiens, UniProt P10635). Description: Inhibition of CYP2D6 (unknown origin) in baculosomes preincubated for 20 mins followed by addition of CYP enzyme-specific substrate and NADP+ and measured after 30 mins by fluorescence based analysis. In kind it is ADME. A digest of the protocol: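 Vivid fluorogenic screen: each compound was premixed with CYP baculosomes and a regeneration system (glucose-6-phosphate plus G6P dehydrogenase) for 20 min at room temperature. Isozyme-specific substrate and NADP+ were then added for 30 min at room temperature. Reaction stopped with 0.5 M Tris base; metabolite fluorescence read. IC50 taken from 10-point titration curves.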

A short description of series [6]: Renal toxicity in CD1 mouse assessed as increase in serum creatinine level at 600 mg/kg, po measured after 12 hrs. It counts as organism-based. The conditions noted are these: in vivo. In short, it runs like this: (§3)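 Male CD1 mice fasted 15 h, given 600 mg/kg po, then fed ad libitum for 12 h. Whole blood taken by transcardial perfusion under 5% isoflurane, without anticoagulant, clotted 0.5 h at 25 °C, spun 1000 g 5 min at 4 °C. Serum stored at −80 °C, then assayed with commercial kits. n = 5 mice per compound; vehicle 0.9% NaCl.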

A short description of series [7]: Hepatotoxicity in CD1 mouse assessed as increase in serum aspartate aminotransferase level at 600 mg/kg, po measured after 12 hrs. In kind it is toxicity, organism-based. The following applies: in vivo. In short, it runs like this:
as §3

Series [8] is described as follows: Hepatotoxicity in CD1 mouse assessed as increase in apoptotic nuclei at 600 mg/kg, po measured after 12 hrs by TUNEL staining. In kind it is toxicity, organism-based. The conditions noted are these: in vivo. In short, it runs like this:
as §1

The next series has as its system Rattus norvegicus. Description: Analgesic activity in ip dosed complete freund's adjuvant-induced Sprague Dawley rat model of hyperalgesia assessed as inhibition of inflammatory pain measured after 30 mins by von Frey analgesimetric method. The conditions noted are these: 0.5 h. It counts as functional.
The subject of series [9] is HepaRG. The series is described as follows: Hepatotoxicity in human HepaRG cells assessed as increase in lactate dehydrogenase release at 50 to 5000 uM […]. In kind it is toxicity, cell-based. The conditions noted are these: dose 50-5000 µM.
A short description of series [10]: Hepatotoxicity in CD1 mouse assessed as increase in serum alanine aminotransferase level at 600 mg/kg, po measured after 12 hrs. It counts as toxicity, organism-based. The following applies: in vivo. A digest of the protocol:
as §3

A short description of series [11]: Hepatotoxicity in CD1 mouse assessed as increase in serum alkaline phosphatase level at 600 mg/kg, po measured after 12 hrs. It counts as toxicity, organism-based. The following applies: in vivo. A digest of the protocol: as §3
The nature of series [12]: Drug metabolism in CD1 mouse serum assessed as NAPQI formation at 600 mg/kg, ip measured after 12 hrs by LC-MS/MS analysis. It counts as ADME, organism-based. The following applies: in vivo. A digest of the protocol: as §2
For series [13], the system named is HepaRG. The series is described as follows: Hepatotoxicity in human HepaRG cells assessed as decrease in GSH level at 50 to 5000 uM measured after 6 to 24 hrs by Thiol tracker violet dye based fluorescence analysis. In kind it is toxicity, cell-based. The conditions noted are these: dose lower 50 µM, time lower 6 hrs, dose upper 5000 µM, time upper 24 hrs. In short, it runs like this:
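HepaRG cells (80% confluent, serum-starved 6–8 h) exposed to 50, 100, 1000 or 5000 μM for 6, 12 or 24 h. Medium then removed and cells rinsed with D-PBS-conditioned medium. Cells were stained 30 min with ThiolTracker Violet; fluorescence read at ex 404/em 526 nm and reported as RFU for cellular GSH.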

The nature of series [14]: Hepatotoxicity in CD1 mouse assessed as increase in nitrotyrosine formation in liver at 600 mg/kg, po measured after 12 hrs by nitrotyrosine immunostaining based optical microscopy. The following applies: in vivo.

The ED50 is the midpoint of the dose-response relation. Broadly, the pIC50 is the negative decadic logarithm of the IC50, by convention in mol/L.

Chain of Cytochrome P450 2D6 (P10635 whole entry): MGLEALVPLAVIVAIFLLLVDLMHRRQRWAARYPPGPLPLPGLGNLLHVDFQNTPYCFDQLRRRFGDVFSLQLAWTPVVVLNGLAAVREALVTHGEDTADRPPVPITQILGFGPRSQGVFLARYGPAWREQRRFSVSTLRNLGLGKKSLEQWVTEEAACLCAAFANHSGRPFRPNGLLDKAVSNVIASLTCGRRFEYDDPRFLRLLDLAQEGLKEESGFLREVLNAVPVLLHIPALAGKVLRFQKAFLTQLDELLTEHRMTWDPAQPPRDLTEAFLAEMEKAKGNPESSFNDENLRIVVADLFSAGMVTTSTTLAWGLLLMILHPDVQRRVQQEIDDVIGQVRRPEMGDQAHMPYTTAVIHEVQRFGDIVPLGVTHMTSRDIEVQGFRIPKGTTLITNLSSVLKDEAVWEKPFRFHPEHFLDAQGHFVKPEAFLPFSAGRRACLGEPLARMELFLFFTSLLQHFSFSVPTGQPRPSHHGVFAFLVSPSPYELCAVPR

In the case of `CC(=O)Nc1ccc(O)cc1` [ACETAMINOPHEN], the Activity result (in series [1]; in [3]; in series [6]; in [7]; in series [8]; with HepaRG [9]) was “Toxic” in each case. The Activity entry (in series [10]; in series [11]; in the series with HepaRG [13]; in series [14]) was “Toxic” in each case. Besides, the outcome in the series with Mus musculus [2] was Active. Further, the Drug metabolism entry in series [4] and in series [12] was “Metabolite_Detected” in each case. Also, the ED50 was determined as 68.6 µmol/kg in the series with Mus musculus [5] and 245 µmol/kg with Rattus norvegicus. The same compound gave a pIC50 at Cytochrome P450 2D6 of less than 5.00.
